Laboratory results published in ChEMBL document CHEMBL1145542, “Discovery of a new class of potent, selective, and orally bioavailable CRTH2 (DP2) receptor antagonists for the treatment of allergic inflammatory diseases” (J Med Chem, 2008).

Target: T1, Prostaglandin D2 receptor 2 (Homo sapiens, UniProt Q9Y5Y4)
T1 sequence (Q9Y5Y4 whole entry): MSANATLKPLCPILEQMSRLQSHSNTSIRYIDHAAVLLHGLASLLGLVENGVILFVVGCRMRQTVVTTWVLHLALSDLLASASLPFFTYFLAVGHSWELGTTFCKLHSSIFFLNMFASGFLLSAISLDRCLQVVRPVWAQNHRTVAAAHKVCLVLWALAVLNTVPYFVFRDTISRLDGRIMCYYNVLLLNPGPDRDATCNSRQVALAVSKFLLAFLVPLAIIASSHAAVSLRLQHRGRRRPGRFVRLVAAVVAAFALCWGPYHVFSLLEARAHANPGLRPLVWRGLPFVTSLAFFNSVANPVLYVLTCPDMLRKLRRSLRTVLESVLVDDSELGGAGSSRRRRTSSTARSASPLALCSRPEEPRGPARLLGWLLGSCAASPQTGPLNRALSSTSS
Assay: Displacement of [3H]PGD2 from human CRTH2 receptor expressed in CHO cells
Format: cell-based
In short: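 Scintillation proximity competition assay: 2–5 µg human or mouse CRTH2 membranes (nitrogen-cavitation, differential centrifugation) with WGA-SPA beads and 1.5 nM [3H]PGD2 in 10 mM HEPES/KOH pH 7.4, 10 mM MnCl2, protease inhibitors, 1% Me2SO, 90 min shaking at room temperature. Nonspecific binding with 1 µM PGD2. Ki by Cheng–Prusoff, mean of ≥3 independent experiments.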

COc1cccc(CN2C(=O)C[C@@]3(C2=O)C(=O)N(CC(=O)O)c2ccc(Cl)cc23)c1 and O=C(O)CN1C(=O)[C@]2(CC(=O)N(Cc3cccc(Cl)c3)C2=O)c2cc(Cl)ccc21 are within 1.5-fold of each other in Ki: 1170 nM for the first, 870 nM for the second.

First: C=CCN1C(=O)CC2(C1=O)C(=O)N(CCCC(=O)O)c1ccc(F)cc12 (configuration not stated)
Second: C=CCN1C(=O)CC2(C1=O)C(=O)N(CCCC(=O)O)c1ccc(Cl)cc12 (configuration not stated)
The Ki of the first is 5.4-fold higher: 4130 nM for the first, 769 nM for the second.

Compared with CCOC(=O)CN1C(=O)C2(CC(=O)N(Cc3ccccc3)C2=O)c2cc(Cl)ccc21 (configuration not stated), O=C(O)CN1C(=O)[C@]2(CC(=O)N(Cc3ccccc3)C2=O)c2cc(Cl)ccc21 is lower in Ki: > 30000 nM for the first, 2040 nM for the second. The second binds more tightly here.

First: Cn1nnc2cc(CN3C(=O)CC4(C3=O)C(=O)N(CC(=O)O)c3ccc(Cl)cc34)ccc21 (configuration not stated)
Second: COc1ccc(CN2C(=O)CC3(C2=O)C(=O)N(CC(=O)O)c2ccc(Cl)cc23)cc1F (configuration not stated)
The Ki of the first is 8.4-fold higher: 1300 nM for the first, 154 nM for the second. The second binds more tightly here.

First: COCCOCN1C(=O)CC2(C1=O)C(=O)N(CC(=O)O)c1ccc(F)cc12 (configuration not stated)
Second: COCCN1C(=O)CC2(C1=O)C(=O)N(CC(=O)O)c1ccc(Cl)cc12 (configuration not stated)
The Ki of the first is 2.6-fold higher: 3830 nM for the first, 1450 nM for the second.

Going from O=C(O)CN1C(=O)C2(CC(=O)N(Cc3ccoc3)C2=O)c2cc(Cl)ccc21 (configuration not stated) to O=C(O)CN1C(=O)[C@@]2(CC(=O)N(Cc3ccccc3)C2=O)c2cc(Cl)ccc21, the Ki falls from 318 nM to 81 nM (3.9-fold). The second binds more tightly here.

Going from CC(c1ccccc1)N1C(=O)CC2(C(=O)N(CC(=O)O)c3ccc(Cl)cc32)C1=O (configuration not stated) to O=C(O)CN1C(=O)C2(CC(=O)N(C/C=C/c3ccccc3)C2=O)c2cc(Cl)ccc21 (configuration not stated), the Ki rises from 356 nM to 747 nM (2.1-fold).

First: O=C(O)CN1C(=O)C2(CC(=O)N(Cc3ccc(Cl)cc3)C2=O)c2cc(Cl)ccc21 (configuration not stated)
Second: CS(=O)(=O)c1ccc(CN2C(=O)CC3(C2=O)C(=O)N(CC(=O)O)c2ccc(Cl)cc23)cc1 (configuration not stated)
The Ki of the first is 13-fold lower: 115 nM for the first, 1510 nM for the second.

First: O=C(O)CN1C(=O)C2(CC(=O)N(Cc3cc(Cl)ccc3F)C2)c2cc(Cl)ccc21 (single isomer, unassigned; form 2)
Second: O=C(O)CN1C(=O)[C@]2(CC(=O)N(Cc3cc(Cl)ccc3F)C2=O)c2cc(Cl)ccc21
The Ki of the first is 2.3-fold higher: 683 nM for the first, 302 nM for the second.

First: COc1ccccc1CN1C(=O)CC2(C1=O)C(=O)N(CC(=O)O)c1ccc(Cl)cc12 (configuration not stated)
Second: O=C(O)CN1C(=O)[C@]2(CC(=O)N(Cc3ccccc3F)C2=O)c2cc(Cl)ccc21
The Ki of the first is 4-fold lower: 233 nM for the first, 926 nM for the second.

First: O=C(O)CN1C(=O)C2(CC(=O)N(Cc3ccc(Oc4ccccc4)cc3)C2=O)c2cc(Cl)ccc21 (configuration not stated)
Second: COc1ccc2c(c1)C1(CC(=O)N(Cc3ccccc3)C1=O)C(=O)N2CC(=O)O (configuration not stated)
The Ki of the first is 19-fold lower: 143 nM for the first, 2740 nM for the second.

O=C(O)CN1C(=O)C2(CC(=O)N(Cc3c[nH]c4ccccc34)C2=O)c2cc(Cl)ccc21 (configuration not stated) and O=C(O)CN1C(=O)C2(CC(=O)N(Cc3ccccc3)C2=O)c2cc(F)ccc21 (configuration not stated) are within 1.5-fold of each other in Ki: 596 nM for the first, 712 nM for the second.

Compared with CC(C)(C)c1nc(CN2C(=O)CC3(C2=O)C(=O)N(CC(=O)O)c2ccc(Cl)cc23)no1 (configuration not stated), O=C(O)CN1C(=O)C2(CC(=O)N(Cc3ncco3)C2=O)c2cc(Cl)ccc21 (configuration not stated) is 3.1-fold lower in Ki: 1340 nM for the first, 438 nM for the second. The second binds more tightly here.

Going from Cc1onc(-c2ccccc2)c1CN1CCC2(C1=O)C(=O)N(CC(=O)O)c1ccc(Cl)cc12 (configuration not stated) to O=C(O)CN1C(=O)C2(CC(=O)N(Cc3csc(-c4ccc(Cl)cc4)n3)C2=O)c2cc(Cl)ccc21 (configuration not stated), the Ki falls from 2240 nM to 55 nM (41-fold). The second binds more tightly here.

Compared with CN1C(=O)CC2(C1=O)C(=O)N(CC(=O)O)c1ccc(Cl)cc12 (configuration not stated), CN(C)C(=O)CN1C(=O)CC2(C1=O)C(=O)N(CC(=O)O)c1ccc(Cl)cc12 (configuration not stated) is 1.6-fold lower in Ki: 7620 nM for the first, 4670 nM for the second.

Compared with CN(C)C(=O)CN1C(=O)CC2(C1=O)C(=O)N(CC(=O)O)c1ccc(F)cc12 (configuration not stated), CN1C(=O)CC2(C1=O)C(=O)N(CCCC(=O)O)c1ccc(F)cc12 (configuration not stated) is lower in Ki: > 30000 nM for the first, 8900 nM for the second. The second binds more tightly here.

Compared with CN1C(=O)C2(CC(=O)N(Cc3ccccc3)C2=O)c2cc(Cl)ccc21 (configuration not stated), O=C(O)CCCN1C(=O)C2(CC(=O)N(Cc3ccccc3)C2=O)c2cc(Cl)ccc21 (configuration not stated) is 7-fold lower in Ki: 11600 nM for the first, 1660 nM for the second. The second binds more tightly here.

Compared with O=C(O)CCCN1C(=O)C2(CC(=O)N(Cc3ccccc3)C2=O)c2cc(F)ccc21 (configuration not stated), COc1ccc(CN2C(=O)CC3(C2=O)C(=O)N(CCCC(=O)O)c2ccc(Cl)cc23)cc1 (configuration not stated) is 4.3-fold lower in Ki: 4170 nM for the first, 960 nM for the second.

O=C(O)CN1C(=O)C2(CC(=O)N(Cc3cc(Cl)ccc3F)C2)c2cc(Cl)ccc21 (configuration not stated) showed a Ki of 32 nM.
